Calls of active or inactive are those of the source.
Assays:
[1] = molecular target: Heat shock protein HSP 90-beta (Homo sapiens) (UniProt P08238); assay: Inhibition of HSP90-mediated antiapoptotic activity in human NCI-H526 cells assessed as increase in apoptotic cell population at 0.2 to 1 uM after 72 hrs by FACS analysis relative to control; format: cell-based
[2] = molecular target: Heat shock protein HSP 90-beta (Homo sapiens) (UniProt P08238); assay: Inhibition of HSP90 in chemo-resistant human WBA cells at 100 uM after 24 hrs by fluorescence polarization assay; format: cell-based
Procedure, shortened: (§1)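 Competitive fluorescence polarization in lysates of H69AR, SKI-AC3 and WBA cells, prepared in HFB buffer pH 7.3 and normalized to Hsp90. Tracer was 3 nM Cy3B-geldanamycin, with incubation for 24 h at 4 °C. EC50 was defined as 50% tracer displacement.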

[3] = molecular target: Heat shock protein HSP 90-beta (Homo sapiens) (UniProt P08238); assay: Binding affinity to HSP90 in human SKBR3 cells after 24 hrs by fluorescence polarization assay; settings: SK-BR-3
[4] = molecular target: Heat shock protein HSP 90-beta (Homo sapiens) (UniProt P08238); assay: Binding affinity to HSP90 in human NCI-H526 cells after 24 hrs by fluorescence polarization assay; format: cell-based
[5] = molecular target: Heat shock protein HSP 90-beta (Homo sapiens) (UniProt P08238); assay: Inhibition of HSP90-mediated antiapoptotic activity in human NCI-H69 cells assessed as increase in apoptotic cell population at 0.2 to 1 uM after 72 hrs by FACS analysis relative to control; format: cell-based
[6] = molecular target: Heat shock protein HSP 90-beta (Homo sapiens) (UniProt P08238); assay: Inhibition of HSP90-mediated antiapoptotic activity in human NCI-H209 cells assessed as increase in apoptotic cell population at 0.2 to 1 uM after 96 hrs by FACS analysis relative to control; format: cell-based
[7] = molecular target: Heat shock protein HSP 90-beta (Homo sapiens) (UniProt P08238); assay: Inhibition of HSP90 in chemo-resistant human SKI-AC3 cells at 100 uM after 24 hrs by fluorescence polarization assay; format: cell-based; procedure, shortened: as §1
[8] = molecular target: Heat shock protein HSP 90-beta (Homo sapiens) (UniProt P08238); assay: Inhibition of HSP90-mediated proliferation of human NCI-N417 cells at 1 to 3 uM after 72 to 96 hrs by sulforhodamine B assay; format: cell-based; settings: NCI-H417
[9] = molecular target: Heat shock protein HSP 90-beta (Homo sapiens) (UniProt P08238); assay: Inhibition of HSP90-mediated proliferation of human NCI-H510 cells at 1 to 3 uM after 72 to 96 hrs by sulforhodamine B assay; format: cell-based
[10] = molecular target: Heat shock protein HSP 90-beta (Homo sapiens) (UniProt P08238); assay: Inhibition of HSP90-mediated proliferation of human NCI-H209 cells at 1 to 3 uM after 72 to 96 hrs by sulforhodamine B assay; format: cell-based
[11] = molecular target: Heat shock protein HSP 90-beta (Homo sapiens) (UniProt P08238); assay: Inhibition of HSP90-mediated proliferation of human NCI-H526 cells at 1 to 3 uM after 72 to 96 hrs by sulforhodamine B assay; format: cell-based
[12] = molecular target: Heat shock protein HSP 90-beta (Homo sapiens) (UniProt P08238); assay: Binding affinity to HSP90 in human NCI-H146 cells after 24 hrs by fluorescence polarization assay; format: cell-based
[13] = molecular target: Heat shock protein HSP 90-beta (Homo sapiens) (UniProt P08238); assay: Inhibition of HSP90-mediated antiapoptotic activity in human NCI-H510 cells assessed as increase in apoptotic cell population at 0.2 to 1 uM after 96 hrs by FACS analysis relative to control; format: cell-based
[14] = molecular target: Heat shock protein HSP 90-beta (Homo sapiens) (UniProt P08238); assay: Inhibition of HSP90-mediated antiapoptotic activity in human WBA cells assessed as induction of cell growth arrest at 10 after 96 hrs by propidium iodide staining-based flow cytometry
[15] = molecular target: Heat shock protein HSP 90-beta (Homo sapiens) (UniProt P08238); assay: Inhibition of HSP90-mediated antiapoptotic activity in human NCI-N417 cells assessed as increase in apoptotic cell population at 0.2 to 1 uM after 96 hrs by FACS analysis relative to control; format: cell-based
[16] = molecular target: Heat shock protein HSP 90-beta (Homo sapiens) (UniProt P08238); assay: Inhibition of HSP90-mediated antiapoptotic activity in human SKI-AC3 cells assessed as induction of cell growth arrest at 10 after 96 hrs by propidium iodide staining-based flow cytometry
[17] = molecular target: Heat shock protein HSP 90-beta (Homo sapiens) (UniProt P08238); assay: Inhibition of HSP90-mediated antiapoptotic activity in human NCI-H146 cells assessed as increase in apoptotic cell population at 0.2 to 1 uM after 96 hrs by FACS analysis relative to control; format: cell-based
[18] = molecular target: Heat shock protein HSP 90-beta (Homo sapiens) (UniProt P08238); assay: Binding affinity to HSP90 in human NCI-H69 cells after 24 hrs by fluorescence polarization assay
[19] = molecular target: Heat shock protein HSP 90-beta (Homo sapiens) (UniProt P08238); assay: Binding affinity to HSP90 in human NCI-N417 cells after 24 hrs by fluorescence polarization assay; format: cell-based; settings: NCI-H417
[20] = molecular target: Heat shock protein HSP 90-beta (Homo sapiens) (UniProt P08238); assay: Inhibition of HSP90 in chemo-resistant human H69AR cells at 100 uM after 24 hrs by fluorescence polarization assay; format: cell-based; procedure, shortened: as §1
[21] = molecular target: Heat shock protein HSP 90-beta (Homo sapiens) (UniProt P08238); assay: Inhibition of HSP90-mediated antiapoptotic activity in human NCI-H187 cells assessed as increase in apoptotic cell population at 0.2 to 1 uM after 72 hrs by FACS analysis relative to control; format: cell-based
[22] = molecular target: Heat shock protein HSP 90-beta (Homo sapiens) (UniProt P08238); assay: Inhibition of HSP90-mediated proliferation of human NCI-H69 cells at 1 to 3 uM after 72 to 96 hrs by sulforhodamine B assay; format: cell-based
[23] = molecular target: Heat shock protein HSP 90-beta (Homo sapiens) (UniProt P08238); assay: Binding affinity to HSP90 in human NCI-H187 cells after 24 hrs by fluorescence polarization assay
[24] = molecular target: Heat shock protein HSP 90-beta (Homo sapiens) (UniProt P08238); assay: Inhibition of HSP90-mediated proliferation of human NCI-H146 cells at 1 to 3 uM after 72 to 96 hrs by sulforhodamine B assay; format: cell-based
[25] = molecular target: Heat shock protein HSP 90-beta (Homo sapiens) (UniProt P08238); assay: Inhibition of HSP90-mediated proliferation of human NCI-H187 cells at 1 to 3 uM after 72 to 96 hrs by sulforhodamine B assay; format: cell-based
[26] = molecular target: Heat shock protein HSP 90-beta (Homo sapiens) (UniProt P08238); assay: Binding affinity to HSP90 in human NCI-H209 cells after 24 hrs by fluorescence polarization assay; format: cell-based
[27] = molecular target: Heat shock protein HSP 90-beta (Homo sapiens) (UniProt P08238); assay: Binding affinity to HSP90 in human NCI-H510 cells after 24 hrs by fluorescence polarization assay; format: cell-based
[28] = molecular target: Heat shock protein HSP 90-beta (Homo sapiens) (UniProt P08238); assay: Inhibition of HSP90-mediated antiapoptotic activity in human H69AR cells assessed as induction of cell growth arrest at 10 after 96 hrs by propidium iodide staining-based flow cytometry
[29] = molecular target: Heat shock protein HSP 90-beta (Homo sapiens) (UniProt P08238); assay: Inhibition of HSP90-mediated proliferation of human SKBR3cells after 72 hrs by sulforhodamine B assay

Sequence of Heat shock protein HSP 90-beta (Homo sapiens) (P08238 whole entry): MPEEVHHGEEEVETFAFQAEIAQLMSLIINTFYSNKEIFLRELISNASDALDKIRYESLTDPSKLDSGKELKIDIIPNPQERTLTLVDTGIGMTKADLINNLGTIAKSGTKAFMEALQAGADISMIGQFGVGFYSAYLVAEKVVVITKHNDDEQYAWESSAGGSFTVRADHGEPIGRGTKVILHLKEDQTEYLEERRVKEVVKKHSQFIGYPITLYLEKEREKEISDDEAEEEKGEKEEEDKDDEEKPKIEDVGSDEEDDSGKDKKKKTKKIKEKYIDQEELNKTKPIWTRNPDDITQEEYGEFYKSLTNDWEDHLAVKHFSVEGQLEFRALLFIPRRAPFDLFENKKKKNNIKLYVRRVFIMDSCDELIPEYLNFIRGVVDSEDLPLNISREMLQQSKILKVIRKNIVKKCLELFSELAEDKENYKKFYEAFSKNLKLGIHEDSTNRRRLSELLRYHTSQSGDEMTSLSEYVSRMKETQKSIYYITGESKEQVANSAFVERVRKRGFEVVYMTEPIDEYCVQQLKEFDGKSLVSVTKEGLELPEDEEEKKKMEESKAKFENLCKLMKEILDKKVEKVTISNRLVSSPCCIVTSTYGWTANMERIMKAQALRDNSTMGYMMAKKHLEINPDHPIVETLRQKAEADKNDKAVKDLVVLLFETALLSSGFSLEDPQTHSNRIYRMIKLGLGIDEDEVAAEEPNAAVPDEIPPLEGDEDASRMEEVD

- fold change (FC) [1]: 2
- inhibition [2]: Active
- Activity [3]: Active
- Activity [4]: Active
- fold change (FC) [5]: 2
- fold change (FC) [6]: 2
- inhibition [7]: Active
- inhibition [8]: 50%
- inhibition [9]: 50%
- inhibition [10]: 50%
- inhibition [11]: 50%
- Activity [12]: Active
- fold change (FC) [13]: 2
- Activity [14]: Active
- fold change (FC) [15]: 2
- Activity [16]: Active
- fold change (FC) [17]: 2
- Activity [18]: Active
- Activity [19]: Active
- inhibition [20]: Active
- fold change (FC) [21]: 2
- inhibition [22]: 50%
- Activity [23]: Active
- inhibition [24]: 50%
- inhibition [25]: 50%
- Activity [26]: Active
- Activity [27]: Active
- Activity [28]: Active
- inhibition [29]: Active
SMILES: C#CCCCn1c(Sc2cc3c(cc2Br)OCO3)nc2c(N)ncnc21

Reference: ChEMBL document CHEMBL1240328, “Selective compounds define Hsp90 as a major inhibitor of apoptosis in small-cell lung cancer” (Nat Chem Biol, 2007)
